Consider one compound from ChEMBL document CHEMBL3877298, “Discovery of benzimidazole derivatives as modulators of mitochondrial function: A potential treatment for Alzheimer's disease” (Eur J Med Chem, 2017).

The term inhibition denotes the percentage by which the read-out fell short of the control. Broadly, the Cmax is the maximum level reached in the sampled fluid or tissue. As a reminder, the AUC(0-t) is exposure summed from dosing to a finite time, without extrapolation to infinity. What is called AUC(0-inf) is total exposure, with the tail of the curve extrapolated. The Tmax is the time at which the peak concentration occurs.

One series has as its target CYP2D6 (Homo sapiens, UniProt P10635). The experiment in a line: Inhibition of recombinant human CYP2D6 expressed in baculosomes coexpressing rabbit NADPH-P450 reudctase assessed as residual activity at 10 uM preincubated for 5 mins followed by substrate and NADP+ addition measured after 20 mins by fluorescence assay relative to control. It is filed as ADME. The note with it: read-out: Activity. In outline:
(§1)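 Vivid CYP450 kit: recombinant human CYP isozyme in Baculosomes with rabbit NADPH-P450 reductase, plus regeneration system (3.3 mM glucose-6-phosphate, 0.3 U/mL G6PDH in 100 mM potassium phosphate, pH 8.0). Mixture preincubated with sample for 5 min at 37 °C. Vivid substrate and 0.1 mM NADP+ were then added, and remaining activity read by fluorescence after 20 min.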

For series [1], the target named is Translocator protein (Mus musculus) (UniProt P50637). As to the kind of experiment: Inhibition of TSPO in mouse HT22 cells assessed as protection against amyloid beta (1 to 42)-induced mitochondrial membrane potential loss by measuring recovery of mitochondrial membrane potential at 5 uM preincubated for 10 mins followed by amyloid beta (1 to 42) addition measured every 1 hr for 3 hrs by JC1 staining based fluorescence assay relative to control. It is filed as cell-based. Also noted: scale not given: the % may be the effect or the level left. To be noted: HT-22. In short, it runs like this:
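HT22 cells at 30,000 per well were loaded with 7.5 µM JC-1 in phenol red-free Opti-MEM for 1 h 15 min at 37 °C, then washed. Cells were treated with compound (5 µM) and Aβ1-42 (5 µM); vehicle wells received DMSO. Green (485/535) and red (560/595) fluorescence were read hourly for 3 h. Recovery was normalised between Aβ-damaged (0%) and normal (100%) ratio.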

For series [2] the target is unchanged. The experiment in a line: Inhibition of TSPO in mouse HT22 cells assessed as inhibition of amyloid beta (1 to 42)-induced toxicity at 5 uM after 24 hrs by MTT assay relative to control. To be noted: HT-22. It is filed as cell-based. In outline: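 HT22 cells at 5000 per well were treated with compound (5 µM), with or without Aβ1-42 (5 µM), for 24 h at 37 °C. MTT was added for 2 h, then solubilising solution (10% Triton X-100 in isopropanol with 0.1 M HCl) for 2 h more. Absorbance read at 560 nm; % inhibition normalised to vehicle, and viability taken from compound-only wells.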
For orientation: Tetrazolium dyes change colour on reduction, which living cells bring about.

In another series the target is T1, CYP1A2 (Homo sapiens, UniProt P05177).
T1 sequence (P05177 whole entry): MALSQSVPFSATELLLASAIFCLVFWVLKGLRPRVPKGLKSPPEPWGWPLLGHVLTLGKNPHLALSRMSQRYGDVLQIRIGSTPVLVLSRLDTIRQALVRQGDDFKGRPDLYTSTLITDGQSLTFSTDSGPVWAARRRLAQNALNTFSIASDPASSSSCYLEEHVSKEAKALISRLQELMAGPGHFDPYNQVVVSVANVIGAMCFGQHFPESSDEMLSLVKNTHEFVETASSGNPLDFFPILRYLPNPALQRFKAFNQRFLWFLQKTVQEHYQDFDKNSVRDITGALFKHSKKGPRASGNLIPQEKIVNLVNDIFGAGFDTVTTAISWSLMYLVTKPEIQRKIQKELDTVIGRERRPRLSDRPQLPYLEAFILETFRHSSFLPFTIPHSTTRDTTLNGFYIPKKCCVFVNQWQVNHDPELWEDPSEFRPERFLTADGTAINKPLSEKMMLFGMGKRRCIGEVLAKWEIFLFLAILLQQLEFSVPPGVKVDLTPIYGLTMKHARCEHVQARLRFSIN
As to the kind of experiment: Inhibition of recombinant human CYP1A2 expressed in baculosomes coexpressing rabbit NADPH-P450 reudctase assessed as residual activity at 10 uM preincubated for 5 mins followed by substrate and NADP+ addition measured after 20 mins by fluorescence assay relative to control. It is filed as ADME. The note with it: read-out: Activity. In outline:
as §1

Series [3] is described as follows: Cmax in Sprague-Dawley rat at 10 mg/kg, po by LC-MS/MS analysis. To be noted: in vivo. Also noted: dose 10 mg/kg, route oral. It is filed as ADME, organism-based. In short, it runs like this: (§2)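 Male SD rats, 8 weeks old, acclimatised at least 1 week; compound dissolved at 10 mg/2 mL in N-methyl-2-pyrrolidone/Tween80/water (1:2:7) by 5 min sonication, given 10 mg/kg by oral gavage at 2 mL/kg (n = 5). Heart-puncture blood drawn at 30 min and 3 h, plasma spun and stored at -70 °C. Samples mixed with carbamazepine internal standard in acetonitrile and assayed by LC-MS/MS.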

Another series deals with CYP2C9 (Homo sapiens, UniProt P11712). The experiment in a line: Inhibition of recombinant human CYP2C9 expressed in baculosomes coexpressing rabbit NADPH-P450 reudctase assessed as residual activity at 10 uM preincubated for 5 mins followed by substrate and NADP+ addition measured after 20 mins by fluorescence assay relative to control. It is filed as ADME. To be noted: read-out: Activity. In short, it runs like this:
as §1

In series [4] the test system is Mus musculus. The experiment in a line: Reversal of coginitive deficit in double APP/PS1 transgenic Alzheimer's disease mouse model assessed as increase in freezing response at 30 mg/kg, po daily for 1 month by contextual fear conditioning test. It is filed as functional.
In series [5] the target is Translocator protein (Mus musculus) (UniProt P50637). The experiment in a line: Inhibition of TSPO in mouse HT22 cells assessed as inhibition of amyloid beta (1 to 42)-induced ROS generation at 5 uM after 6 hrs by DCFDA staining based fluorescence assay relative to control. It is filed as cell-based. The note with it: HT-22.
Series [6] concerns Mus musculus. The experiment in a line: Cognition enhancing effect in ICR mouse model of acute Alzheimer's disease assessed as reversal of amyloid beta (1 to 42)-induced cognitive deficit by measuring spatial working memory at 30 mg/kg, ip daily for 6 days measured on day 7 by Y maze spontaneous alteration test relative to control. It is filed as functional. In short, it runs like this: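 Male ICR mice (6 weeks, 30–33 g) received Aβ1-42 500 pmol ICV in 10% DMSO/PBS. Compound in 20% cyclodextrin was given at 30 mg/kg daily for 6 days (n = 7 per group). One day later, each mouse explored a three-arm Y-maze for 8 min, and the sequence of arm entries was used to calculate % spontaneous alternation.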

Series [7] can be described thus: Terminal half life in Sprague-Dawley rat at 10 mg/kg, po by LC-MS/MS analysis. It is filed as ADME, organism-based. The note with it: in vivo, read-out: beta t1/2. In short, it runs like this:
as §2

Series [8] is described as follows: AUClast in Sprague-Dawley rat at 10 mg/kg, po by LC-MS/MS analysis. It is filed as ADME, organism-based. Also noted: dose 10 mg/kg, route oral, time 0 - last. The note with it: in vivo. In short, it runs like this:
as §2

In a further series the target is CYP2C19 (Homo sapiens, UniProt P33261). As to the kind of experiment: Inhibition of recombinant human CYP2C19 expressed in baculosomes coexpressing rabbit NADPH-P450 reudctase assessed as residual activity at 10 uM preincubated for 5 mins followed by substrate and NADP+ addition measured after 20 mins by fluorescence assay relative to control. It is filed as ADME. To be noted: read-out: Activity. In short, it runs like this:
as §1

Series [9] can be described thus: AUC (0 to infinity) in Sprague-Dawley rat at 10 mg/kg, po by LC-MS/MS analysis. The note with it: in vivo. Also noted: dose 10 mg/kg, route oral, time infinity. It is filed as ADME, organism-based. In outline:
as §2

The nature of series [10]: Volume of distribution at steady state in Sprague-Dawley rat at 10 mg/kg, iv by LC-MS/MS analysis. To be noted: in vivo, read-out: Vdss. It is filed as ADME, organism-based. In outline:
(§3)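 Male SD rats, 8 weeks old, given 10 mg/kg intravenously (n = 4). Plasma mixed with carbamazepine internal standard in acetonitrile, vortexed, centrifuged at 10,000×g, and the supernatant analysed by LC-MS/MS. Parameters reported as mean ± SD.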

The nature of series [11]: Terminal half life in Sprague-Dawley rat at 10 mg/kg, iv by LC-MS/MS analysis. It is filed as ADME, organism-based. The note with it: in vivo, read-out: beta t1/2. In short, it runs like this:
as §3

Series [12] is described as follows: Ratio of drug level in brain to plasma in Sprague-Dawley rat at 10 mg/kg, po at 2 hrs post dose by LC-MS/MS analysis. It is filed as ADME, organism-based. The note with it: brain and plasma, read-out: BPR.
The nature of series [13]: Tmax in Sprague-Dawley rat at 10 mg/kg, po by LC-MS/MS analysis. It is filed as ADME, organism-based. To be noted: in vivo. In short, it runs like this:
as §2

Chain of Translocator protein (Mus musculus) (P50637 whole entry, looked up): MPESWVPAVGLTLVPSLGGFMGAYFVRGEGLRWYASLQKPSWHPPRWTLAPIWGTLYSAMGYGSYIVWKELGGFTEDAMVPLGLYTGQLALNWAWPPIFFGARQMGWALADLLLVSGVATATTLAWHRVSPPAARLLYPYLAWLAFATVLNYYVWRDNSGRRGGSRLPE
Chain of CYP2D6 (P10635 whole entry): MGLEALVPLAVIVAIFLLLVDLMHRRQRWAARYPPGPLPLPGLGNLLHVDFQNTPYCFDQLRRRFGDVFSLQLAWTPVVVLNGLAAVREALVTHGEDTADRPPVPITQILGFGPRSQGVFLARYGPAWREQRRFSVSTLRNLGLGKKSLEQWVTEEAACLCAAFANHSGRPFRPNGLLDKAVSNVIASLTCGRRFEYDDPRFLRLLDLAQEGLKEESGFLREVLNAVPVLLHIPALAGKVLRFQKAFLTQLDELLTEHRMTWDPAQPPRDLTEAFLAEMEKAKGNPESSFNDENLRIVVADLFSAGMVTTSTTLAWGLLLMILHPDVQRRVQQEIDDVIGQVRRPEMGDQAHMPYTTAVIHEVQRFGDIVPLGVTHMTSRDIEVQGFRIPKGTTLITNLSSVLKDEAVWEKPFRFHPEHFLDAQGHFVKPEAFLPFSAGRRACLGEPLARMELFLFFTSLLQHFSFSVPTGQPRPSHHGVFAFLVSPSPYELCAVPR
Chain of CYP2C9 (P11712 whole entry): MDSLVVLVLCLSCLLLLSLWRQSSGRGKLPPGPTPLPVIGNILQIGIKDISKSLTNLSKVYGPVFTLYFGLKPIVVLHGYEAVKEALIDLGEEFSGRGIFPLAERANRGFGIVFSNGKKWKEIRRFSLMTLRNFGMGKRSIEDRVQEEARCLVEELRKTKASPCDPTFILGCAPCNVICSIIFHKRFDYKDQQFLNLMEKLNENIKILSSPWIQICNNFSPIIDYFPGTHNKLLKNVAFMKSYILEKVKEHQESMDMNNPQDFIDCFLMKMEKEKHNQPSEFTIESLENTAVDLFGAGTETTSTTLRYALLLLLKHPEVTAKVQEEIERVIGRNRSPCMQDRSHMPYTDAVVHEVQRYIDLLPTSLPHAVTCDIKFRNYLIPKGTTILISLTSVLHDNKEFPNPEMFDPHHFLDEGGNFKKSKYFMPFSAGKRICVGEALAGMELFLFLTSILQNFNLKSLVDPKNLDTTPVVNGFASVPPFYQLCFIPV
Chain of CYP2C19 (P33261 whole entry): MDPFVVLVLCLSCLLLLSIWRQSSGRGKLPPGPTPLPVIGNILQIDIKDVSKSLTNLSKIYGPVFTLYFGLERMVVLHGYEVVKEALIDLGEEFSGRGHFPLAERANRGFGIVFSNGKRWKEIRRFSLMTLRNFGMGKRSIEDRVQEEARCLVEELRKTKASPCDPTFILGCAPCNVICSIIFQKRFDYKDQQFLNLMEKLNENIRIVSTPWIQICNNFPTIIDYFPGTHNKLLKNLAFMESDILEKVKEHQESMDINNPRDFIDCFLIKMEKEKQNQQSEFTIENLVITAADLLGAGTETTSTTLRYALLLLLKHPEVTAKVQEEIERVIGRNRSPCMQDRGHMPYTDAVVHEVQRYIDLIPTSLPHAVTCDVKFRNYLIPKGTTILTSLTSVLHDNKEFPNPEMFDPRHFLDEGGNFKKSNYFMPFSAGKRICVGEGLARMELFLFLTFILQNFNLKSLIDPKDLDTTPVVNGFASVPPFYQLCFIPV

On to `Cc1ccc(C(C)C)cc1NC(=O)Cn1c(Cc2c(Cl)cccc2Cl)nc2ccccc21`, for which the activity at 20 min, 10 µM on CYP2D6 worked out at 140%; on CYP1A2, 108%; on CYP2C9, 54.7%; at CYP2C19, 57.3%. For the same compound, the Activity in series [1] came to 74%; in the series with Mus musculus [4], 12%; in the series with Mus musculus [6], 72%. The inhibition worked out at 30% in [2] and 85% in [5]. In series [3], this compound displayed a Cmax of 70 ng/mL. In addition, the half-life is 1.49 h in series [7] and 2.62 h in [11]. In addition, in series [8], the AUC(0-t) is 128 ng·h/mL. This compound showed an AUC(0-inf) in series [9] of 136 ng·h/mL. In addition, the Vd in [10] worked out at 6.21 L/kg. The Kp at 2 h in series [12] was 1.02. The Tmax in series [13] was 0.55 h.
